Laboratory results: ChEMBL document CHEMBL3808334, “Synthesis and in vitro evaluation of novel triazine analogues as anticancer agents and their interaction studies with bovine serum albumin” (Eur J Med Chem, 2016)

Legend:
Type in all cases: functional
[1] = Growth inhibition of human Hs 578T cells assessed as cell growth at 10^-5 M incubated for 48 hrs by sulforhodamine B assay; details: read-out: Activity
[2] = tested on: MDA-MB-435; experiment: Growth inhibition of human MDA-MB-435 cells assessed as cell growth at 10^-8 M incubated for 48 hrs by sulforhodamine B assay; details: MDA-MB-435, 48 h, read-out: Activity
[3] = Growth inhibition of human UACC62 cells incubated for 48 hrs by sulforhodamine B assay; details: UACC-62, 48 h
In short: (§1)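 Cells were plated at 5,000–40,000 per well according to doubling time and preincubated 24 h at 37 °C in 5% CO2; time-zero plates were then TCA-fixed. Five concentrations (10-fold or ½-log dilutions, DMSO stock) were incubated 48 h. Cells were TCA-fixed, stained with 0.4% SRB and read at 515 nm. GI50 was taken where [(Ti−Tz)/(C−Tz)]×100 = 50.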

[4] = tested on: A549; experiment: Growth inhibition of human A549/ATCC cells assessed as cell growth at 10^-7 M incubated for 48 hrs by sulforhodamine B assay; details: A549, 48 h, read-out: Activity
In short: (§2)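 Five-dose assay: five concentrations from 10-fold or ½-log serial dilutions. Cells are plated at 5,000–40,000 per well according to doubling time, grown 24 h, then exposed 48 h at 37 °C, 5% CO₂. Fixed with cold 50% TCA (final addition) for 60 min at 4 °C and stained with 0.4% SRB in 1% acetic acid. Bound dye is solubilized in 10 mM Tris base and read at 515 nm. GI₅₀ is where [(Ti−Tz)/(C−Tz)]×100 = 50, with a time-zero plate as Tz.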

[5] = tested on: NCI-H460; experiment: Growth inhibition of human NCI-H460 cells assessed as cell growth at 10^-7 M incubated for 48 hrs by sulforhodamine B assay; details: NCI-H460, 48 h, read-out: Activity
[6] = Growth inhibition of human HCT116 cells assessed as cell growth at 10^-5 M incubated for 48 hrs by sulforhodamine B assay; details: HCT-116, 48 h, read-out: Activity
In short: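 Cells seeded at 5,000–40,000/well according to doubling time and preincubated 24 h at 37 °C, 5% CO2. Time-zero plates were TCA-fixed. DMSO concentrate was diluted in medium with 50 µg/ml gentamicin to give five concentrations (10-fold or ½ log steps), then exposed 48 h. Cells were TCA-fixed, stained with 0.4% SRB and read at 515 nm. Percent growth was taken against time-zero and control; GI50, TGI and LC50 derived.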

[7] = tested on: NCI-H460; experiment: Growth inhibition of human NCI-H460 cells assessed as cell growth at 10^-5 M incubated for 48 hrs by sulforhodamine B assay; details: NCI-H460, 48 h, read-out: Activity
[8] = Growth inhibition of human CNS cancer cells incubated for 48 hrs by sulforhodamine B assay; details: Cancer cell lines; for CC50: read-out: LC50 (the source's name); in short: as §2
[9] = tested on: SN12C; experiment: Growth inhibition of human SN12C cells assessed as cell growth at 10^-4 M incubated for 48 hrs by sulforhodamine B assay; details: read-out: Activity
[10] = Growth inhibition of human TK10 cells assessed as cell growth at 10 uM incubated for 48 hrs by sulforhodamine B assay; details: TK-10, 48 h, read-out: Activity
[11] = tested on: MCF7; experiment: Growth inhibition of human MCF7 cells assessed as cell growth at 10^-8 M incubated for 48 hrs by sulforhodamine B assay; details: MCF7, 48 h, read-out: Activity
[12] = Growth inhibition of human HOP92 cells assessed as cell growth at 10^-8 M incubated for 48 hrs by sulforhodamine B assay; details: HOP-92, 48 h, read-out: Activity
[13] = Growth inhibition of human breast cancer cells incubated for 48 hrs by sulforhodamine B assay; details: Cancer cell lines; for CC50: read-out: LC50 (the source's name)
[14] = Growth inhibition of human SF539 cells incubated for 48 hrs by sulforhodamine B assay; details: SF-539, 48 h; in short: as §1
[15] = tested on: NCI-H23; experiment: Growth inhibition of human NCI-H23 cells assessed as cell growth at 10^-4 M incubated for 48 hrs by sulforhodamine B assay; details: NCI-H23, 48 h, read-out: Activity
[16] = Growth inhibition of human melanoma cells incubated for 48 hrs by sulforhodamine B assay; details: Melanoma cell; for CC50: read-out: LC50 (the source's name)
[17] = tested on: NCI/ADR-RES; experiment: Growth inhibition of human NCI/ADR-RES cells assessed as cell growth at 10^-8 M incubated for 48 hrs by sulforhodamine B assay; details: read-out: Activity
[18] = Growth inhibition of human HOP62 cells assessed as cell growth at 10^-8 M incubated for 48 hrs by sulforhodamine B assay; details: HOP-62, 48 h, read-out: Activity
[19] = Growth inhibition of human SW620 cells assessed as cell growth at 10^-7 M incubated for 48 hrs by sulforhodamine B assay; details: SW-620, 48 h, read-out: Activity
[20] = tested on: ACHN; experiment: Growth inhibition of human ACHN cells assessed as cell growth at 10 uM incubated for 48 hrs by sulforhodamine B assay; details: read-out: Activity
In short: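 One-dose screen at 10 µM final. Cells are plated at 5,000–40,000 per well according to doubling time and preincubated 24 h at 37 °C, 5% CO₂. Compound (DMSO stock diluted in medium with 50 µg/ml gentamicin) is then added for 48 h. Growth percent is read by sulforhodamine B staining, absorbance at 515 nm.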

[21] = tested on: NCI-H226; experiment: Growth inhibition of human NCI-H226 cells assessed as cell growth at 10 uM incubated for 48 hrs by sulforhodamine B assay; details: NCI-H226, 48 h, read-out: Activity
[22] = tested on: NCI-H322M; experiment: Growth inhibition of human NCI-H322M cells assessed as cell growth at 10^-6 M incubated for 48 hrs by sulforhodamine B assay; details: read-out: Activity
[23] = Growth inhibition of human UACC62 cells assessed as cell growth at 10^-8 M incubated for 48 hrs by sulforhodamine B assay; details: UACC-62, 48 h, read-out: Activity
[24] = tested on: SR; experiment: Growth inhibition of human SR cells assessed as cell growth at 10^-6 M incubated for 48 hrs by sulforhodamine B assay; details: read-out: Activity
[25] = Growth inhibition of human OVCAR8 cells assessed as cell growth at 10^-8 M incubated for 48 hrs by sulforhodamine B assay; details: OVCAR-8, 48 h, read-out: Activity
[26] = tested on: NCI-H460; experiment: Growth inhibition of human NCI-H460 cells assessed as cell growth at 10^-4 M incubated for 48 hrs by sulforhodamine B assay; details: NCI-H460, 48 h, read-out: Activity
[27] = tested on: K562; experiment: Growth inhibition of human K562 cells incubated for 48 hrs by sulforhodamine B assay; details: K562, 48 h; in short: as §1
[28] = read-out: LC50 (the source's name)
[29] = read-out: pLC50 (the source's name) (converted)

## c1ccc(-c2nc(Nc3ccc(-c4nc5ccccc5[nH]4)cc3)nc(N3CCOCC3)n2)cc1
[1]
  growth at 10 µM: -22%
[2]
  growth at 0.01 µM: 98%
[3]; read-out: GI50
  GI50: 1660 nM
[3]; [28]
  CC50: 7290 nM
[3]; read-out: TGI
  TGI: 3480 nM
[3]; read-out: pGI50 (converted)
  GI50: 1660 nM
[3]; [29]
  CC50: 7240 nM
[3]; read-out: pTGI (converted)
  TGI: 3470 nM
[4]
  growth at 0.1 µM: 97%
[5]
  growth at 0.1 µM: 103%
[6]
  growth at 10 µM: -61%
[7]
  growth at 10 µM: -70%
[8]
  GI50: 1410 nM
  TGI: 3040 nM
  CC50: 5980 nM
[9]
  growth at 100 µM: -59%
[10]
  growth at 10 µM: -58.1%
[11]
  growth at 0.01 µM: 92%
[12]
  growth at 0.01 µM: 93%
[13]
  GI50: 1630 nM
  TGI: 4080 nM
  CC50: 8740 nM
[14]; read-out: GI50
  GI50: 1420 nM
[14]; [28]
  CC50: 6090 nM
[14]; read-out: TGI
  TGI: 2940 nM
[14]; read-out: pGI50 (converted)
  GI50: 1410 nM
[14]; [29]
  CC50: 6030 nM
[14]; read-out: pTGI (converted)
  TGI: 2950 nM
[15]
  growth at 100 µM: -51%
[16]
  GI50: 1560 nM
  TGI: 3180 nM
  CC50: 6520 nM
[17]
  growth at 0.01 µM: 95%
[18]
  growth at 0.01 µM: 92%
[19]
  growth at 0.1 µM: 92%
[20]
  growth at 10 µM: -58.9%
[21]
  growth at 10 µM: -19.3%
[22]
  growth at 1 µM: 86%
[23]
  growth at 0.01 µM: 94%
[24]
  growth at 1 µM: -20%
[25]
  growth at 0.01 µM: 101%
[26]
  growth at 100 µM: -78%
[27]; read-out: GI50
  GI50: 295 nM
[27]; [28]
  CC50: 8310 nM
[27]; read-out: TGI
  TGI: 959 nM
[27]; read-out: pGI50 (converted)
  GI50: 295 nM
[27]; [29]
  CC50: 8320 nM
[27]; read-out: pTGI (converted)
  TGI: 955 nM

## Clc1ccc(-c2nc(Nc3ccc(-c4nc5ccccc5[nH]4)cc3)nc(N3CCOCC3)n2)cc1
[1]
  growth at 10 µM: -47%
[2]
  growth at 0.01 µM: 100%
[3]; read-out: GI50
  GI50: 196 nM
[3]; read-out: TGI
  TGI: 432 nM
[3]; read-out: pGI50 (converted)
  GI50: 195 nM
[3]; read-out: pTGI (converted)
  TGI: 437 nM
[4]
  growth at 0.1 µM: 99%
[5]
  growth at 0.1 µM: 100%
[6]
  growth at 10 µM: -76%
[7]
  growth at 10 µM: -73%
[8]
  GI50: 770 nM
  TGI: 1920 nM
  CC50: > 100000 nM
[9]
  growth at 100 µM: -14%
[10]
  growth at 10 µM: -94.4%
[11]
  growth at 0.01 µM: 92%
[12]
  growth at 0.01 µM: 90%
[13]
  GI50: 620 nM
  TGI: 1860 nM
  CC50: > 100000 nM
[14]; read-out: GI50
  GI50: 520 nM
[14]; read-out: TGI
  TGI: 1830 nM
[14]; read-out: pGI50 (converted)
  GI50: 525 nM
[14]; read-out: pTGI (converted)
  TGI: 1820 nM
[15]
  growth at 100 µM: -27%
[16]
  GI50: 1070 nM
  TGI: 2480 nM
  CC50: 5790 nM
[17]
  growth at 0.01 µM: 98%
[18]
  growth at 0.01 µM: 91%
[19]
  growth at 0.1 µM: 95%
[20]
  growth at 10 µM: -90.6%
[21]
  growth at 10 µM: -64.5%
[22]
  growth at 1 µM: 2%
[23]
  growth at 0.01 µM: 94%
[24]
  growth at 1 µM: -19%
[25]
  growth at 0.01 µM: 104%
[26]
  growth at 100 µM: -33%
[27]; read-out: GI50
  GI50: 186 nM
[27]; read-out: TGI
  TGI: 391 nM
[27]; read-out: pGI50 (converted)
  GI50: 186 nM
[27]; read-out: pTGI (converted)
  TGI: 389 nM
